From PubChem BioAssay
LMPTP block – blocks human LMPTP phosphatase; hit rate 0.22% among 360,000; inhibition, % at 20 µM; P24666; recombinant LMPTP-A, OMFP fluorogenic substrate, fluorescence intensity;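 active = compounds that cut the enzyme signal by at least half of the control window in the single-dose screen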
Target sequence (P24666 whole entry, looked up): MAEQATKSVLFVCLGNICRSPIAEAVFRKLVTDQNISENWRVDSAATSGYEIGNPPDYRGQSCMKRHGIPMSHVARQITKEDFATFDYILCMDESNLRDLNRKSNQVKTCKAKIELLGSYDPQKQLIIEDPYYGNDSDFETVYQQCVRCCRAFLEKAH
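material = LMPTP-A | quantity = 0.625 nM enzyme | reagent = OMFP substrate, 400 µM final | buffer or medium = Bis-Tris pH 6.0, DTT, detergent | detection = endpoint fluorescence intensity from OMFP dephosphorylation | dosing = single 20 µM dose | read-out basis = % inhibition relative to no-enzyme and uninhibited control wells | control set = no-enzyme and uninhibited controls | timing = 50 min at room temperature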
DNMT1 inh – blocks human DNA methyltransferase DNMT1; hit rate 0.83% among 360,000; inhibition (reported as % activation of signal), % at 10 µM; DNMT1 molecular beacon, Hinp1I cleavage, fluorescence; P26358; in the data active = inhibition above about 50%
STEP inh – blocks human striatal-enriched tyrosine phosphatase; recombinant STEP, OMFP fluorogenic substrate, fluorescence; inhibition, % at 20 µM; hit rate 0.25% among 360,000; AID 588621;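 active = inhibition at 20 µM, scaled per plate between control wells, above about 37%, limit read from the data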
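Assay system: isolated STEP enzyme. Buffer or medium: pH 6.0 Bis-Tris with DTT and Tween 20. Also added: fluorogenic phosphatase substrate OMFP at 25 µM final. Dosing: 20 µM, 1% DMSO. Timing: 20 min reaction, room temperature, in the dark. Measured by: fluorescence intensity, excitation 480 nm, emission 540 nm. Evaluation: normalized % inhibition.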
NadD block – blocks S. aureus nicotinate mononucleotide adenylyltransferase; purified NadD enzyme, colorimetric absorbance read-out; inhibition, % at 20 µM; hit rate 0.78% among 360,000; AID 602399; in the data active = inhibition above about 26%
Scp1 inh – inhibitors of human Scp-1 phosphatase | Recombinant Scp1, phosphopeptide, malachite green phosphate absorbance | inhibition, % at 20 µM | hit rate 0.88% among 340,000;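 active = inhibition above about 50% at 20 µM, limit read from the data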
Target sequence (Q9GZU7 76-261 limits assumed): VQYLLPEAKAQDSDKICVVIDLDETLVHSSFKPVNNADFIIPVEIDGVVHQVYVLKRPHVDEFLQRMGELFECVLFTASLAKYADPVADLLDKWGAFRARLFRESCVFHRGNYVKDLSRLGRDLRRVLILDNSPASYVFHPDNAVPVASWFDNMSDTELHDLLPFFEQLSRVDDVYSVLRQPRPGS
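Test system: SCP-1 phosphatase catalytic domain, residues 76-261 | Compound dosing: One concentration, 20 µM, with 1.0% DMSO | Schedule: 45 min room-temperature reaction, 5 min colour, 30 min stabiliser | Detection: Absorbance at 630 nm | Read-out basis: % inhibition of SCP-1 phosphate liberation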
SUMO1 PPI mod – modulators of human SUMO1-mediated protein-protein interactions. P63165. SUMO1 binding to a labelled peptide, TR-FRET, 1 h. inhibition, % at 20 µM. hit rate 0.33% among 360,000. AID 602429; in the data active = inhibition above about 37%
Target sequence (P63165 whole entry, looked up): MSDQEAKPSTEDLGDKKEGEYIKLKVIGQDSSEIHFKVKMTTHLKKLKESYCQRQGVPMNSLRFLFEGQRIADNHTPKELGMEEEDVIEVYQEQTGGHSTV
Scp1 confirm – confirmation of human Scp-1 phosphatase inhibitors. shares compounds with Scp1 inh. recombinant SCP-1 catalytic domain, phosphate release, malachite green absorbance. inhibition, % at 20 µM. hit rate 61% among 2,500
MG interference – interferes with malachite green readout, flagging false Scp-1 hits; AID 540313; 2,500 tested, under 10 active; apparent inhibition (interference), % at 20 µM; shares compounds with Scp1 inh; Colorimetric interference counterscreen, malachite green absorbance 630 nm;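 note: compounds added after enzyme reaction finished so only phosphate colour detection is probed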
Scp-1 Tm shift – binds human Scp-1, shifting its melting temperature | shares compounds with Scp1 inh | Recombinant SCP1, Sypro Orange thermal shift Tm | thermal shift relative to vanadate control, % at 40 µM | hit rate 25% among 1,500 | AID 540329;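 active = substances whose mean melting-temperature shift, as a percentage of the reference inhibitor's shift, reaches about 5.3%, limit read from the data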
DNMT1 confirm – confirmation of human DNMT1 inhibitors. shares compounds with DNMT1 inh. hit rate 8% among 2,300. DNMT1 molecular beacon HinP1I cleavage, fluorescence. inhibition, % at 10 µM;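 active = average inhibition of at least 30% in the single-concentration confirmation test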
Beacon interf – shows spectral interference in the DNMT1 beacon assay; shares compounds with DNMT1 inh; DNMT1 molecular beacon spectral interference counterscreen, fluorescence 485/520; activation (fluorescence interference), % at 10 µM; hit rate 1% among 2,300; AID 602387;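 active = activation of at least 30% at 10 µM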;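 note: DNMT1 catalytic domain with a HinP1I cleavage step and a FAM/dabcyl DNA beacon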
Each line names hits and unclear results; the compound was inactive in the other large screens (follow-up assays come after a bar, where shown). Only some compounds are listed: those with a hit (about 2.3% of all), similar ones and a draw of the others.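 Rule for the calls, unless noted: active = inhibition of at least 30% at 20 µM; inactive = the rest.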

CN(CC(=O)Nc1cccc(F)c1)C(=O)c1cccnc1Sc1ccc(Cl)cc1	none
O=C(CSc1nc2cc(Cl)ccc2s1)NC(=O)NCc1ccco1	DNMT1 inh 54, Scp1 inh 80 | Scp1 confirm 53 | MG interference inactive | Scp-1 Tm shift inactive | DNMT1 confirm inactive | Beacon interf inactive
Cc1ccc(S(=O)(=O)N(CC(=O)O)Cc2ccco2)cc1	DNMT1 inh 76.2, Scp1 inh 92.6 | Scp1 confirm 60.7 | MG interference inactive | Scp-1 Tm shift inactive | DNMT1 confirm inactive | Beacon interf inactive
CC(=O)Nc1ccc(S(=O)(=O)N[C@@H](C)C(=O)OCC(=O)Nc2ccc3c(c2)OCCO3)cc1	none
COc1ccc(N2Cc3cccc(C(=O)O)c3C2=O)cc1	DNMT1 inh 87, Scp1 inh 82 | Scp1 confirm 71 | MG interference inactive | Scp-1 Tm shift inactive | DNMT1 confirm inactive | Beacon interf inactive
COc1ccc(-c2n[nH]c(=S)n2-c2ccc(C)cc2)cc1OC	none
O=C(NC1CCC(O)CC1)c1cc(-c2ccco2)nc2ccccc12 (centres undefined)	DNMT1 inh 57, Scp1 inh 51 | Scp1 confirm 57 | MG interference inactive | Scp-1 Tm shift inactive | DNMT1 confirm inactive | Beacon interf inactive
O=C(N/N=C1/C(=O)c2cccc3cccc1c23)c1ccc(Cl)cc1	LMPTP block 94, DNMT1 inh 96, STEP inh 99, Scp1 inh 95, SUMO1 PPI mod 71 | DNMT1 confirm inactive | Beacon interf inactive
CCNc1nc(NCC)nc(NC(N)=S)n1	none
O=C(O)c1ccc(N2C(=O)c3cccc4c(C(=O)O)ccc(c34)C2=O)cc1	DNMT1 inh 91, Scp1 inh 72 | Scp1 confirm 45 | MG interference inactive | Scp-1 Tm shift 12 | DNMT1 confirm inactive | Beacon interf inactive
Cc1noc(C)c1NC(=O)N(C)C[C@@H]1Oc2c(NC(=O)NC(C)C)cccc2C(=O)N([C@@H](C)CO)C[C@@H]1C	none
Cc1cccc(C(=O)OCC(=O)NCc2ccco2)c1	none
O=C(COc1cccc([N+](=O)[O-])c1)N/N=C/c1ccco1	DNMT1 inh 59, Scp1 inh 63 | Scp1 confirm 45 | MG interference inactive | Scp-1 Tm shift inactive | DNMT1 confirm inactive | Beacon interf inactive
Cc1cccc(C(=O)NNC(=O)c2cc3cc4ccccc4nc3s2)c1	none
O=C(NCc1ccc(F)cc1)c1c2c(nc3ccccc13)CCC2	DNMT1 inh 57, Scp1 inh 52 | Scp1 confirm 60 | MG interference inactive | Scp-1 Tm shift 12 | DNMT1 confirm inactive | Beacon interf inactive
O=C(/C=C/c1ccco1)NCC1OCCc2ccccc21 (centres undefined)	DNMT1 inh 56, Scp1 inh 91 | Scp1 confirm 62 | MG interference inactive | Scp-1 Tm shift inactive | DNMT1 confirm inactive | Beacon interf inactive
O=C(O)c1cccc(-n2cccc2/C=C2/NC(=O)N(Cc3ccccc3F)C2=O)c1	DNMT1 inh 80.7, Scp1 inh 51.8 | Scp1 confirm 75.2 | MG interference inactive | Scp-1 Tm shift inactive | DNMT1 confirm inactive | Beacon interf inactive
Cc1ccc(C=C2C(=O)c3ccccc3C2=O)o1	DNMT1 inh 70, Scp1 inh 55 | Scp1 confirm 59 | MG interference inactive | Scp-1 Tm shift 6.2 | DNMT1 confirm inactive | Beacon interf inactive
Cc1cccc(C(=O)Nc2ccc(C(=O)N/N=C/c3ccco3)cc2)c1	DNMT1 inh 72, Scp1 inh 77 | Scp1 confirm 56 | MG interference inactive | Scp-1 Tm shift inactive | DNMT1 confirm inactive | Beacon interf inactive
COc1ccccc1N(CC(=O)NCc1ccco1)S(=O)(=O)c1ccc(C)cc1	DNMT1 inh 93.4, STEP inh 61.0, Scp1 inh 87.1 | Scp1 confirm 73.0 | MG interference inactive | Scp-1 Tm shift inactive | DNMT1 confirm inactive | Beacon interf inactive
CCCCC[C@@H](C)N1C[C@H](COCc2ccccc2)Oc2cc(N3CCC[C@H]3CO)ccc2S1(=O)=O	none (no result: DNMT1 inh, STEP inh, Scp1 inh)
CC(=O)Nc1ccc(S(=O)(=O)Nc2ccc(S(=O)(=O)N3CCCC3)cc2)cc1	none
O=C(CSc1c2c(nc3ccccc13)CCCC2)NCc1ccco1	none
CC1C=CC(C)C(C(=O)O)C1C(=O)O (centres undefined)	DNMT1 inh 61, Scp1 inh 86 | Scp1 confirm 55 | MG interference inactive | Scp-1 Tm shift inactive | DNMT1 confirm inactive | Beacon interf inactive
CCc1nnc(NC(=O)CSCc2cc(=O)n3ccsc3n2)s1	none
COc1ccc(C(CC(=O)N2CCCC(C)C2)c2c(OC)cc(OC)c3c(-c4ccccc4)cc(=O)oc23)cc1 (centres undefined)	DNMT1 inh 89, Scp1 inh 58 | Scp1 confirm 62 | MG interference inactive | Scp-1 Tm shift inactive | DNMT1 confirm inactive | Beacon interf inactive
c1ccc(Cn2cc(CNc3ccccc3)nn2)cc1	none
Cc1ccc(CNC(=O)c2ccc(-n3cccc3)cc2)cc1	DNMT1 inh 95, Scp1 inh 55 | Scp1 confirm 64 | MG interference inactive | Scp-1 Tm shift inactive | DNMT1 confirm inactive | Beacon interf inactive
CCc1ccc(OCC(=O)N/N=C\c2ccco2)c([N+](=O)[O-])c1	DNMT1 inh 81, Scp1 inh 80 | Scp1 confirm 47 | MG interference inactive | Scp-1 Tm shift inactive | DNMT1 confirm inactive | Beacon interf inactive
CC1CCCC(C)N1C(=O)COC(=O)c1n[nH]c(=O)c2ccccc12 (centres undefined)	none
